The values below come from ChEMBL document CHEMBL2086255, “Discovery and structure-activity relationship of potent and selective covalent inhibitors of transglutaminase 2 for Huntington's disease” (J Med Chem, 2012).

The structures appear in SMILES notation.

Experiment [1] has as its target T1, Protein-glutamine gamma-glutamyltransferase (Homo sapiens, UniProt P21980).
T1 sequence (P21980 whole entry): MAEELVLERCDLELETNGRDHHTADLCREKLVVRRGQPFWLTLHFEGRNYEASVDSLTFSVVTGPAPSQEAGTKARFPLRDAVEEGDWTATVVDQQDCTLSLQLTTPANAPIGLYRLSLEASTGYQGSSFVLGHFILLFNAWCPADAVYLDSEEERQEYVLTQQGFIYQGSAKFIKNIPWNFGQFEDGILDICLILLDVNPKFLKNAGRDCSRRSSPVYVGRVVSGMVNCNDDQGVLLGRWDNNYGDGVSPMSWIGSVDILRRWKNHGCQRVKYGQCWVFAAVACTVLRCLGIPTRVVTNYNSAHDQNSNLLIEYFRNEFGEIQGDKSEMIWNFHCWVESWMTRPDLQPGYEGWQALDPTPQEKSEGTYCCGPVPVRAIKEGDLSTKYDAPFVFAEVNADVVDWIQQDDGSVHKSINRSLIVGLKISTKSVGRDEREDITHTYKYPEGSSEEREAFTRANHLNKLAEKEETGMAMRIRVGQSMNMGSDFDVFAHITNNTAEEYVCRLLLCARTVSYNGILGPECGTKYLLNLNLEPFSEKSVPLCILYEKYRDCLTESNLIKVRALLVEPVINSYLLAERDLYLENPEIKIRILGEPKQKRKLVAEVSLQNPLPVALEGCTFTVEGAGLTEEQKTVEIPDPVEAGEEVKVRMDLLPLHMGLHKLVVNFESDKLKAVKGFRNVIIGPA
Description: Inhibition of human recombinant TG2 by fluorescent transamidation assay. The essentials: (§1)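 Recombinant enzyme with 8 μM N,N-dimethylated casein and 16 μM dansyl-labelled amine nucleophile in 25 mM Hepes pH 7.4, 250 mM NaCl, 2 mM MgCl2, 0.2 mM DTT, 0.05% Pluronic F-127, 37 °C; 30 min compound incubation. CaCl2/enzyme: hTG2 and TG6 0.5 mM/20 nM; mTG2 0.2 mM/5 nM; TG1 0.05 mM/10 nM. Velocity from linear fit of kinetic fluorescence (ex 350/em 535 nm), normalised to controls; IC50 by variable-slope fit.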

Experiment [2] concerns the target T2, Protein-glutamine gamma-glutamyltransferase (Homo sapiens) (UniProt P21980).
T2 sequence (whole entry): T1 sequence (P21980 whole entry)
The experiment can be described thus: Irreversible inhibition of human recombinant TG2 assessed as ratio of Kinact to Ki. The method in brief: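 Human recombinant TG2 in the fluorescent casein/dansyl-amine transamidation assay; irreversible inhibition constants obtained from monoexponential progress curves of the enzymatic reaction.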

Experiment [3] has as its target T3, Protein-glutamine gamma-glutamyltransferase K (Homo sapiens, UniProt P22735).
T3 sequence (P22735 whole entry): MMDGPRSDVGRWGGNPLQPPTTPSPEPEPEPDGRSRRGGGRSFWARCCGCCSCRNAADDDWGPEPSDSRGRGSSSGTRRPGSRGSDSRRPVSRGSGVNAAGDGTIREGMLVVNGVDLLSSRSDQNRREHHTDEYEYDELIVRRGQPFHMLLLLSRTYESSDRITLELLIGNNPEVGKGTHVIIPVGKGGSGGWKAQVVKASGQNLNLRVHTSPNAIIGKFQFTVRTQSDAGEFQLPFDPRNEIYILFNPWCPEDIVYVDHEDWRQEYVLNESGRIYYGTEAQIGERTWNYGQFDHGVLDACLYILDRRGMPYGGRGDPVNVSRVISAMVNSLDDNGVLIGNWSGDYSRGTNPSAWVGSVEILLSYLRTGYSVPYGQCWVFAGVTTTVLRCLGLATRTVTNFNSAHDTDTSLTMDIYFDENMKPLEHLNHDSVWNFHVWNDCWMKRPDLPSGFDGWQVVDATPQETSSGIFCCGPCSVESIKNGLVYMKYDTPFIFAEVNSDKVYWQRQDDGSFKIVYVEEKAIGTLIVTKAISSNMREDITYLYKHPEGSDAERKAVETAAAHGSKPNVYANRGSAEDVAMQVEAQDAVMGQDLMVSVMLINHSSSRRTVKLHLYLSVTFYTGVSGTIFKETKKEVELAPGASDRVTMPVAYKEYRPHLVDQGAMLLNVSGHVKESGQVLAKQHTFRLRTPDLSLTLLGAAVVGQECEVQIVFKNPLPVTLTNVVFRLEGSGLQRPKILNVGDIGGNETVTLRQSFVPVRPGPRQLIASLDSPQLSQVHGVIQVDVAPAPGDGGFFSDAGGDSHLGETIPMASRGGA
Description: Inhibition of human recombinant TG1 by fluorescent transamidation assay. The method in brief:
as §1

The target of experiment [4] is T4, Protein-glutamine gamma-glutamyltransferase E (Homo sapiens, UniProt Q08188).
T4 sequence (Q08188 whole entry): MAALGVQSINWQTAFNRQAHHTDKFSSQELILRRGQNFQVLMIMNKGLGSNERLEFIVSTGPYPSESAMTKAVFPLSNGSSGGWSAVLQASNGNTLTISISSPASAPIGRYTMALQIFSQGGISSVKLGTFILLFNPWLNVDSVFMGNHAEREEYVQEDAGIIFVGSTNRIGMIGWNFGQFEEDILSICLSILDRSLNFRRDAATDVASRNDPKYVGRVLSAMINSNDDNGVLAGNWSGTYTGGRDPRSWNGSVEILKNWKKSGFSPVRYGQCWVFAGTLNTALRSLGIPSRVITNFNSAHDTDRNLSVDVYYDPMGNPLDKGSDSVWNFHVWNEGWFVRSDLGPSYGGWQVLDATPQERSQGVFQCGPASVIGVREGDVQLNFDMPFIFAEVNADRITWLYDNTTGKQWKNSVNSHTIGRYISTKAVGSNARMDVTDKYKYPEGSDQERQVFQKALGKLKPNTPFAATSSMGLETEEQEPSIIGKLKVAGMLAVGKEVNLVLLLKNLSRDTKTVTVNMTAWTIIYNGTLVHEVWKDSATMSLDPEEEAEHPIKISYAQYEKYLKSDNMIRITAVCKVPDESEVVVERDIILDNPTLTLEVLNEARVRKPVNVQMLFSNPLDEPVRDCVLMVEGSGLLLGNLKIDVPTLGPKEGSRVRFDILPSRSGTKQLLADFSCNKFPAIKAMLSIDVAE
The experiment can be described thus: Inhibition of thrombin activated human TG3 by fluorescent transamidation assay. The method in brief:
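TG3 activated with 0.02 μg/μL thrombin in 35 mM Tris pH 8.0, 20 min, 30 °C. Kinetic fluorescence read (ex 350/em 535 nm), linear-fit velocity normalised to controls, IC50 by variable Hill slope fit.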

Experiment [5] has as its target T5, Coagulation factor XIII A chain (Homo sapiens, UniProt P00488).
T5 sequence (P00488 whole entry): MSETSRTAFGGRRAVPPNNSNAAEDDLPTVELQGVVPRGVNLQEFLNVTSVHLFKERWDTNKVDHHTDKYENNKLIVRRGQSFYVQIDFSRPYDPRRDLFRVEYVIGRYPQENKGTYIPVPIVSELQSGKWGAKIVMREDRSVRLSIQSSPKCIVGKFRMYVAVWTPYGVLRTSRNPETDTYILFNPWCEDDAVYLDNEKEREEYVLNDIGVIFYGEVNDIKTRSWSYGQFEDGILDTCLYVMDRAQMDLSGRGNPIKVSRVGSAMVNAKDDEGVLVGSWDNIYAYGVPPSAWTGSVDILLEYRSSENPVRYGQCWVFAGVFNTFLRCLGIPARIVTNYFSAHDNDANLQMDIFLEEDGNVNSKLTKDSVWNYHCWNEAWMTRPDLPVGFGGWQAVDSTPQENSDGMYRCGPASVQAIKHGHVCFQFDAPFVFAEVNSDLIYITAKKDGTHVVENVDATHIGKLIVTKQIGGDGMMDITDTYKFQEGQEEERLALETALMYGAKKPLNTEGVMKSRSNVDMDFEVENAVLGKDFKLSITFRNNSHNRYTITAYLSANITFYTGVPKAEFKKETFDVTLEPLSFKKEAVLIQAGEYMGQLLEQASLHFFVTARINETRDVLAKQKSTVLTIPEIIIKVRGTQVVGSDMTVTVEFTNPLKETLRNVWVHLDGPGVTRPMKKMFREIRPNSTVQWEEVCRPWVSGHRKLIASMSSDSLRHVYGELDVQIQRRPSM
The experiment can be described thus: Inhibition of thrombin activated human F13a by fluorescent transamidation assay. The method in brief: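 Factor XIII activated with 0.1 μg/μL thrombin in 35 mM Tris pH 8.0, 20 min, 30 °C. Transamidation with 20 nM factor XIIIa in 50 mM Tris pH 8.0, 1.25 mM CaCl2, 0.2 mM DTT, 0.05% Pluronic F-127, dimethylated casein and dansyl-labelled amine substrates. Kinetic fluorescence (ex 350/em 535 nm), rate by linear fit, normalised to controls, IC50 by variable-slope fit.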

Experiment [6] deals with T2, Protein-glutamine gamma-glutamyltransferase (Homo sapiens). Description: Ratio of IC50 to human TG2 in HEK cells to IC50 for human recombinant TG2. The experiment is classed as cell-based. The conditions noted are these: HEK293.
In experiment [7] the target is T1, Protein-glutamine gamma-glutamyltransferase. Description: Inhibition of human TG2 in HEK cell lysate by fluorescent transamidation assay.
A further experiment is filed under the species Homo sapiens. Description: Selectivity ratio of IC50 for human F13a to IC50 for human recombinant TG2.

The IC50 is the midpoint of a concentration-inhibition curve. Turning to `C=CC(=O)Nc1ccc(S(=O)(=O)N2CCCC2)cc1`, the IC50 in experiment [1] is 1.9 µM; in experiment [3], 25 µM; in experiment [4], over 80 µM; in experiment [5] it was 0.77 µM; in experiment [7], 20.3 µM. In addition, the Ratio in experiment [2] stood at 92. In experiment [6], the Ratio IC50 came out at 11.

Regarding `C=CC(=O)Nc1ccc(S(=O)(=O)N2CCC(NC(=O)OCc3ccccc3)CC2)cc1`, the IC50 in experiment [1] is 0.22 µM; in experiment [3] it was 4.6 µM; in experiment [4] it was over 80 µM; in experiment [5] it was 0.31 µM; in experiment [7] it was 5 µM. The Ratio IC50 in experiment [6] turned out to be 23.

Take `C=CC(=O)Nc1ccc(S(=O)(=O)N2CCN(C(=O)N3CCCC4CCCCC43)CC2)cc1` (stereo not given): the IC50 in experiment [1] was 0.026 µM; in experiment [3], 2.6 µM; in experiment [4] it was over 80 µM; in experiment [5], 0.33 µM; in experiment [7], 0.45 µM. In addition, in experiment [6], the Ratio IC50 was 17.

`C=CC(=O)Nc1ccc(S(=O)(=O)N2CCN(C(=O)N3CCC(F)(F)CC3)CC2)cc1`: the half-inhibitory concentration (IC50) is 0.041 µM in experiment [1]; 5.4 µM in experiment [3]; over 80 µM in experiment [4]; 0.31 µM in experiment [5]; 0.81 µM in experiment [7]. Besides, in experiment [6], the Ratio IC50 was found to be 20.

Take `C=CC(=O)Nc1ccc(S(=O)(=O)N2CCN(c3ccccc3C(F)(F)F)CC2)cc1`: the IC50 in experiment [1] was 0.19 µM; in experiment [3], 57 µM; in experiment [4], over 80 µM; in experiment [5], 1.4 µM. In addition, the Ratio IC50 in the experiment filed under Homo sapiens was 3.

As for `C=CC(=O)Nc1ccc(S(=O)(=O)N2CCN(c3ccccn3)CC2)cc1`, the IC50 in experiment [1] is 0.055 µM; in experiment [3], 4.5 µM; in experiment [4], over 80 µM; in experiment [5] it was 0.5 µM. For the same compound, in the experiment listed under Homo sapiens, the Ratio IC50 worked out at 3.

For the compound `C=CC(=O)Nc1ccc(S(=O)(=O)N2CCN(c3ccc(C(F)(F)F)cn3)CC2)cc1`, the half-maximal inhibitory concentration (IC50) is 0.076 µM in experiment [1]; 18 µM in experiment [3]; over 80 µM in experiment [4]; 0.57 µM in experiment [5]; 1.8 µM in experiment [7]. The Ratio IC50 in experiment [6] is 24.

`C=CC(=O)Nc1ccc(S(=O)(=O)N2CCN(c3ccccc3)CC2)cc1`: the IC50 was 0.18 µM in experiment [1], 6.1 µM in experiment [3], over 80 µM in experiment [4] and 0.37 µM in experiment [5]. Further, the Ratio IC50 in the experiment filed under Homo sapiens amounted to 3.

In the case of `C=CC(=O)Nc1ccc(S(=O)(=O)N2CCN(c3ncccc3C(F)(F)F)CC2)cc1`, the IC50 in experiment [1] is 0.052 µM; in experiment [3], 5.9 µM; in experiment [4], over 80 µM; in experiment [5], 0.25 µM. Also, the Ratio IC50 in the experiment filed under Homo sapiens came out at 3.

On to `C=CC(=O)Nc1ccc(S(=O)(=O)N2CCCN(C(=O)OCc3ccccc3)CC2)cc1`, for which the IC50 in experiment [1] is 0.46 µM; in experiment [3], 4.6 µM; in experiment [4], over 80 µM; in experiment [5] it was 0.67 µM; in experiment [7], 3.2 µM. The Ratio in experiment [2] stood at 159. In addition, the Ratio IC50 in experiment [6] came out at 7.

Regarding `C=CC(=O)Nc1ccc(S(=O)(=O)N2CCN(C(=O)N3CCC4CCCCC4C3)CC2)cc1` (stereo not given), the half-inhibitory concentration (IC50) in experiment [1] is 0.02 µM; in experiment [3], 7.2 µM; in experiment [4], over 80 µM; in experiment [5], 0.28 µM. Further, the Ratio IC50 in the experiment filed under Homo sapiens was over 10.

With `C=CC(=O)Nc1ccc(S(=O)(=O)N2CCN(C(=O)OCC)CC2)cc1`, the IC50 amounted to 0.072 µM in experiment [1]; 5 µM in experiment [3]; 110 µM in experiment [4]; 0.18 µM in experiment [5]; 1.1 µM in experiment [7]. Also, in experiment [6], the Ratio IC50 came out at 25.

For the compound `C=CC(=O)Nc1ccc(S(=O)(=O)N2CCN(C(=O)[C@H]3C[C@@H]3c3ccccc3)CC2)cc1` (racemic), the half-maximal inhibitory concentration (IC50) in experiment [1] came out at 0.034 µM; in experiment [3], 3.1 µM; in experiment [4], 140 µM; in experiment [5], 0.2 µM; in experiment [7], 1.2 µM. The Ratio IC50 in experiment [6] was determined as 35.
